According to ChEMBL document CHEMBL1287804, “Synthesis, binding studies and molecular modeling of novel cannabinoid receptor ligands” (Bioorg Med Chem, 2010):
Calls of active or inactive are those of the source. The rule behind the calls is not given here.

Columns and labels:
Cannabinoid receptor 1 [1] = molecular target: T1, Cannabinoid receptor 1 (Homo sapiens, UniProt P21554); test: Displacement of [3H]-CP-55940 from human recombinant CB1 receptor expressed in HEK293 cells at 10 uM; format: cell-based
Procedure, shortened: (§1)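 Radioligand binding with human recombinant CB1 and CB2 receptors. The highest concentration tested was 10 µM, and percent displacement was recorded at that concentration. IC50 and Ki were calculated for each receptor. The selectivity index is Ki(CB1)/Ki(CB2).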

Cannabinoid receptor 1 [2] = molecular target: T1, Cannabinoid receptor 1; test: Displacement of [3H]-CP-55940 from human recombinant CB1 receptor expressed in HEK293 cells; format: cell-based; procedure, shortened: as §1
Cannabinoid receptor 2 [3] = molecular target: T2, Cannabinoid receptor 2 (Homo sapiens, UniProt P34972); test: Displacement of [3H]-CP-55940 from human recombinant CB2 receptor expressed in HEK293 cells at 10 uM; format: cell-based; procedure, shortened: as §1
Cannabinoid receptor 2 [4] = molecular target: T2, Cannabinoid receptor 2; test: Displacement of [3H]-CP-55940 from human recombinant CB2 receptor expressed in HEK293 cells; format: cell-based
Procedure, shortened: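 Radioligand binding assay on human recombinant CB2 receptor. The read-out was percent displacement of radioligand at the highest concentration tested. IC50 values were determined, and Ki values were calculated from them.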

[5] = molecular target: T3, Fatty-acid amide hydrolase 1 (Rattus norvegicus) (UniProt P97612); test: Inhibition of FAAH-mediated [14C]anandamide hydrolysis in rat brain membrane assessed as [14C]-ethanolamine production up to 50 uM after 30 mins by scintillation counting; format: cell membranes
T3 sequence (whole entry): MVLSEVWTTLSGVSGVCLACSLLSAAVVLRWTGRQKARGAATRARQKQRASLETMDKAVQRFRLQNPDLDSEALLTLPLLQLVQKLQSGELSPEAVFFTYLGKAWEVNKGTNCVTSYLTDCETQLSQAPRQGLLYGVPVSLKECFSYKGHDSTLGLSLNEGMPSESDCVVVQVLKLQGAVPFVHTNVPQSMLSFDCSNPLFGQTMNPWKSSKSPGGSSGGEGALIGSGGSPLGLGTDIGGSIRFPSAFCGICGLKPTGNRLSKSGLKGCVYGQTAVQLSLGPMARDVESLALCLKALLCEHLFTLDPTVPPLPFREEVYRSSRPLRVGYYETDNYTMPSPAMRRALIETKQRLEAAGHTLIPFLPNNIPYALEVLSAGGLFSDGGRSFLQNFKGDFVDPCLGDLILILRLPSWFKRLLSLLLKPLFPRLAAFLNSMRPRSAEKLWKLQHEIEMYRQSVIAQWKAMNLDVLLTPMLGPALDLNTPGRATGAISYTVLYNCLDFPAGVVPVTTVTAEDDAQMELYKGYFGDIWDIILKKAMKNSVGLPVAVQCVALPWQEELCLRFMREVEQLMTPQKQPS

Homo sapiens = organism: Homo sapiens; test: Selectivity index, ratio of Ki for human recombinant CB1 receptor to Ki for human recombinant CB2 receptor; procedure, shortened: as §1

T2 sequence (P34972 whole entry): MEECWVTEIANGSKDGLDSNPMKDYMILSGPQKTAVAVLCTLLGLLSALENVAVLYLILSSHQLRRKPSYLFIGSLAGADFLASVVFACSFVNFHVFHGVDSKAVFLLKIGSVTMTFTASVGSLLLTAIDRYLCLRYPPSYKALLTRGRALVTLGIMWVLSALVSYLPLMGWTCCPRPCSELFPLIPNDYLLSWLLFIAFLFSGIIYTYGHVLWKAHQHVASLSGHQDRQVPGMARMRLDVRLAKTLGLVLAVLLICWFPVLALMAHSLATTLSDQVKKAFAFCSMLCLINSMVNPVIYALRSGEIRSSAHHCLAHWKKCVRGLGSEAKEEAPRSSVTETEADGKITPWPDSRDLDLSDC
T1 sequence (P21554 whole entry): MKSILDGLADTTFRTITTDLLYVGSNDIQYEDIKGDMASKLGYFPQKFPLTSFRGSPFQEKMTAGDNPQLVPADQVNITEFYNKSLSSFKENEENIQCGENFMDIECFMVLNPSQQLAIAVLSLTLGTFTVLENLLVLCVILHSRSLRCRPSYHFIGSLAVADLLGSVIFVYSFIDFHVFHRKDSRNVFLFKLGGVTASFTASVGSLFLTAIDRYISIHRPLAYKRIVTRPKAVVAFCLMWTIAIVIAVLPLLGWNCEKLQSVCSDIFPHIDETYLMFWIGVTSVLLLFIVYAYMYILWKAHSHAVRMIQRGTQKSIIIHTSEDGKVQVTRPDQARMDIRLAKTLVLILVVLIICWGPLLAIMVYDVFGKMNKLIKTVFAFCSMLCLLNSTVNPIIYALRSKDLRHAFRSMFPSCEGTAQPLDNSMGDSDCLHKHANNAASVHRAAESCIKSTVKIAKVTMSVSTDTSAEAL

Row | Ratio Ki (Homo sapiens) | SMILES | Activity (Cannabinoid receptor 1 [1]) | IC50 (Cannabinoid receptor 1 [2]) | Ki (Cannabinoid receptor 1 [2]) | Activity (Cannabinoid receptor 2 [3]) | IC50 (Cannabinoid receptor 2 [4]) | Ki (Cannabinoid receptor 2 [4]) | inhibition [5]
1 | – | O=C(/C=C/c1ccc2ccccc2c1)CCC(=O)Nc1ccc(O)cc1 | < 50% | > 10 µM | > 10 µM | < 50% | > 10 µM | > 10 µM | inactive
2 | – | COc1ccc(/C=C/C(=O)CCC(=O)N2CCCCC2)cc1OC | < 50% | > 10 µM | > 10 µM | 50% | > 10 µM | > 10 µM | inactive
3 | – | O=C(/C=C/c1ccc(-c2ccccc2)cc1)CCC(=O)NCCO | 5.25% | > 10 µM | > 10 µM | 46.1% | > 10 µM | > 10 µM | inactive
4 | – | CCOC(=O)CNC(=O)CCCC(=O)/C=C/c1ccc2ccccc2c1 | 41.5% | > 10 µM | > 10 µM | 41.7% | > 10 µM | > 10 µM | inactive
5 | > 4.41 | O=C(/C=C/c1ccc2ccccc2c1)CCC(=O)NCCO | 0% | > 10 µM | > 10 µM | 56.5% | 1 µM | 1.03 µM | inactive
6 | – | C[C@@H](CO)NC(=O)CCCC(=O)/C=C/c1ccc2ccccc2c1 | > 10% | > 10 µM | > 10 µM | 37.7% | > 10 µM | > 10 µM | inactive
7 | > 4.9 | O=C(/C=C/c1ccc2ccccc2c1)CCCC(=O)NC1CC1 | 15.3% | > 10 µM | > 10 µM | 56.7% | 8.02 µM | 2.04 µM | inactive
8 | – | O=C(CCC(=O)N1CCOCC1)c1ccc(-c2ccccc2)cc1 | 12.2% | > 10 µM | > 10 µM | 14.9% | > 10 µM | > 10 µM | inactive
9 | – | COc1ccc(/C=C/C(=O)CCC(=O)NCCO)cc1OC | < 50% | > 10 µM | > 10 µM | < 50% | > 10 µM | > 10 µM | inactive
10 | – | O=C(/C=C/c1ccc2ccccc2c1)CCC(=O)N1CCCCC1 | < 50% | > 10 µM | > 10 µM | < 50% | > 10 µM | > 10 µM | inactive
11 | – | O=C(O)CCC(=O)/C=C/c1ccc2ccccc2c1 | 11.8% | > 10 µM | > 10 µM | 13.7% | > 10 µM | > 10 µM | inactive
12 | – | O=C(/C=C/c1ccc2ccccc2c1)CCCC(=O)N1CCCCC1 | 34% | > 10 µM | > 10 µM | 36.8% | > 10 µM | > 10 µM | inactive
13 | – | O=C(/C=C/c1ccc2ccccc2c1)CCC(=O)N(CCO)CCO | 1.81% | > 10 µM | > 10 µM | 27.3% | > 10 µM | > 10 µM | inactive
14 | > 4 | CCOC(=O)CNC(=O)CCC(=O)/C=C/c1ccc2ccccc2c1 | 5.73% | > 10 µM | > 10 µM | 54.6% | 9.82 µM | 2.5 µM | inactive
15 | – | O=C(/C=C/c1ccc2ccccc2c1)CCC(=O)NC1CC1 | 3.25% | > 10 µM | > 10 µM | 35.6% | > 10 µM | > 10 µM | inactive
16 | – | C[C@H](CO)NC(=O)CCC(=O)/C=C/c1ccc2ccccc2c1 | 2.48% | > 10 µM | > 10 µM | 38.3% | > 10 µM | > 10 µM | inactive
17 | – | O=C(O)CCCC(=O)/C=C/c1ccc2ccccc2c1 | 21.5% | > 10 µM | > 10 µM | 23.4% | > 10 µM | > 10 µM | inactive
18 | > 9.71 | O=C(/C=C/c1ccc2ccccc2c1)CCCC(=O)NCCO | 4.58% | > 10 µM | > 10 µM | 72% | 4.08 µM | 1.03 µM | inactive
19 | – | COc1ccc(/C=C/C(=O)CCC(=O)Nc2ccc(O)cc2)cc1 | < 50% | > 10 µM | > 10 µM | < 50% | > 10 µM | > 10 µM | inactive
20 | > 4.44 | O=C(CCC(=O)NCCO)CCc1ccc(-c2ccccc2)cc1 | 10.9% | > 10 µM | > 10 µM | 53% | 8.85 µM | 2.25 µM | inactive
